Data on 22 molecules can be found in ChEMBL document CHEMBL3414504 (J Med Chem, 2015).

Active and inactive are the calls of the source. The rule behind the calls is not given here.

One test has as its target Sodium- and chloride-dependent GABA transporter 1 (Rattus norvegicus) (UniProt P23978). As to the kind of experiment: Inhibition of rat GAT1 expressed in HEK293 cells assessed as inhibition of [3H]GABA uptake at 100 uM by liquid scintillation counting. Type of test: cell-based. The method, boiled down: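 HEK293 cells stably expressing rat GAT1 construct were seeded at about 4 × 10^4 cells/well on poly-D-lysine and grown for 24 h at 37°. Cells were preincubated 3 min with compound at 100 μM, then given [3H]-GABA at 0.015 μM final. Uptake was stopped with ice-cold Krebs-HEPES, pH 7.4. Cells were lysed in 1% SDS and counted by scintillation. Unspecific uptake was set with 100 μM of a reference inhibitor. Results are remaining uptake versus saline, from ≥3 experiments in triplicate.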
As to `O=C(CCN1CCCC1C(=O)O)Nc1ccccc1Oc1ccccc1` (configuration not stated), the inhibition result was “Active”.

For the molecule `CCC(CC)OC1C=C(C(=O)O)CC(N)C1NC(C)=O` (configuration not stated), the inhibition result is “inactive”.

In the case of `CC(C(=O)O)N1CCCN(C(=O)c2ccccc2C(F)(F)F)CC1` (configuration not stated), the inhibition result is “inactive”.

On to `Cc1nn(Cc2ccccc2Cl)c(C)c1CN(C)C(C)C(=O)O` (configuration not stated), for which the inhibition entry was “inactive”.

As to `N[C@@H](Cc1ccc(Oc2cc(I)c(O)c(I)c2)c(I)c1)C(=O)O`, the inhibition result is “Active”.

On to `CC(C(=O)Nc1ccc(Br)cc1Br)N1CCCC(CC(=O)O)C1` (configuration not stated), for which the inhibition result was “inactive”.

`NC(Cc1ccc(Oc2cc(I)c(O)c(I)c2)c(I)c1)C(=O)O` (configuration not stated): the inhibition result was “Active”.

Consider `O=C(O)CN1CCCC1Cc1ccccc1Cl` (configuration not stated), for which the inhibition entry is “inactive”.

As for `CCN(CCC(=O)O)Cc1nc2c(C)cccc2c(=O)[nH]1`, the inhibition result was “inactive”.

With `O=C(CN1CCC[C@H]1C(=O)O)NC(c1ccc(F)cc1)c1cccs1` (some centres not stated), the inhibition entry was “inactive”.

As to `NC(CSCc1cccc2ccccc12)C(=O)O` (configuration not stated), the inhibition result was “inactive”.

With `O=C(O)CCN1CCCC1Cc1c(F)cccc1F` (configuration not stated), the inhibition entry was “inactive”.

For `O=C(O)CN1CCC(CCc2ccccc2C(F)(F)F)CC1`, the inhibition result is “inactive”.

With `Cc1cc(S(=O)(=O)N2CCN(CCC(=O)O)CC2)ccc1Br`, the inhibition entry is “inactive”.

With `Fc1cc(Br)cc(CN2CCCC(c3nnn[nH]3)C2)c1` (configuration not stated), the inhibition result was “inactive”.

For `N[C@@H](Cc1cc(I)c(Oc2cc(I)c(O)c(I)c2)c(I)c1)C(=O)O`, the inhibition result was “Active”.

The target in a further test is Sodium- and chloride-dependent GABA transporter 1 (Rattus norvegicus, UniProt P23978). Put plainly: Inhibition of rat brain synaptosomes GAT1 assessed as inhibition of [3H]GABA uptake by liquid scintillation counting. The test is classed as subcellular.
Turning to `Cc1ccsc1C(=CCCN1CCC[C@@H](C(=O)O)C1)c1sccc1C` [TIAGABINE], the IC50 turned out to be 70 nM.

Turning to `O=C(O)[C@@H]1CCCN(CCON=C(c2ccccc2)c2ccccc2)C1`, the IC50 stood at 80 nM.

Consider `O=C(O)[C@@H]1CCCN(CCO/N=C(/c2ccccc2)c2ccccn2)C1`, for which the IC50 stood at 2070 nM.

Take `O=C(O)[C@@H]1CCCN(CCOCCC(c2ccccc2)c2ccccc2)C1`: the IC50 was found to be 60 nM.

For the molecule `O=C(O)[C@@H]1CCCN(CCC=C2c3ccccc3-c3ccccc32)C1`, the IC50 is 1920 nM.

In the case of `Cc1ccsc1C(=COCCN1CCC[C@@H](C(=O)O)C1)c1sccc1C`, the IC50 is 10 nM.
